Results from ChEMBL document CHEMBL4346668, “Novel multitarget inhibitors with antiangiogenic and immunomodulator properties” (Eur J Med Chem, 2019).
The source made the active and inactive calls. The calls are words filed in the database; no cut-off is given here.

How the values were obtained:
MCF7 = assay: Antiproliferative activity against human MCF7 cells incubated for 2 days by MTT assay; format: functional, cell-based; conditions: MCF7, 48 h
In short: (§1)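 MTT assay. Cells seeded at 3 × 10³/well (HeLa, A549, HMEC-1, HEK-293) or 5 × 10³/well (HT-29, MCF-7) in their growth media with serial compound dilutions from 10 mM DMSO stocks. Incubated 2 days at 37 °C, 5% CO₂, then MTT added for 3 h and formazan dissolved in DMSO. A540 read and viability expressed versus untreated cells. IC₅₀ determined graphically; three independent experiments.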

HMEC-1 [1] = assay: Antiproliferative activity against HMEC1 cells incubated for 2 days by MTT assay; format: cell-based; conditions: Homo sapiens, HMEC-1, 48 h; in short: as §1
HMEC-1 [2] = assay: Effect on VEGFR2 in HMEC1 cells assessed as membrane VEGFR2 level at 100 uM incubated for 24 hrs by flow cytometric analysis relative to control; format: functional, Homo sapiens
In short: (§2)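 HMEC-1 cells exposed 24 h to compound at 100 µM. Membrane VEGFR-2 measured on fixed cells stained with Alexa Fluor 647 anti-CD309; total VEGFR-2 measured after Triton X-100 permeabilization before fixation. Read by flow cytometry as % of DMSO control.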

A549 [3] = assay: Effect on VEGFR2 in human A549 cells assessed as total VEGFR2 level at 10 uM incubated for 24 hrs by flow cytometric analysis relative to control; format: functional
HMEC-1 [4] = assay: Effect on VEGFR2 in HMEC1 cells assessed as total VEGFR2 level at 10 uM incubated for 24 hrs by flow cytometric analysis relative to control; format: functional, Homo sapiens
In short: (§3)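 HMEC-1 cells exposed 24 h to compound. Membrane VEGFR-2 measured on fixed cells stained with Alexa Fluor 647 anti-CD309; total VEGFR-2 measured on lysates or permeabilized cells. Read by flow cytometry as % of DMSO control; mean ± SD of three experiments.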

HMEC-1 [5] = assay: Effect on VEGFR2 in HMEC1 cells assessed as membrane VEGFR2 level at 10 uM incubated for 24 hrs by flow cytometric analysis relative to control; format: functional, Homo sapiens; in short: as §3
A549 [6] = assay: Effect on VEGFR2 in human A549 cells assessed as total VEGFR2 level at 100 uM incubated for 24 hrs by flow cytometric analysis relative to control; format: functional
A549 [7] = assay: Induction of apoptosis in human A549 cells assessed as apoptotic cells at 100 uM incubated for 24 hrs by FITC-Annexin V staining based flow cytometric analysis (reference value: 20%); format: functional
A549 [8] = assay: Antiproliferative activity against human A549 cells incubated for 2 days by MTT assay; format: functional, cell-based; conditions: A549, 48 h; in short: as §1
HMEC-1 [9] = assay: Effect on VEGFR2 in HMEC1 cells assessed as total VEGFR2 level at 100 uM incubated for 24 hrs by flow cytometric analysis relative to control; format: functional, Homo sapiens; in short: as §2
HEK293 = assay: Antiproliferative activity against HEK293 cells incubated for 2 days by MTT assay; format: cell-based; conditions: Homo sapiens, HEK293, 48 h; in short: as §1
A549 [10] = assay: Effect on VEGFR2 in human A549 cells assessed as membrane VEGFR2 level at 100 uM incubated for 24 hrs by flow cytometric analysis relative to control; format: functional
In short: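 A549 cells exposed 24 h to compound at 100 µM. Membrane VEGFR-2 stained on fixed cells with Alexa Fluor 647 anti-VEGFR-2; Triton X-100 permeabilization before fixation used for total VEGFR-2. Flow cytometry, % of DMSO control; mean ± SD of three experiments.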

HeLa = assay: Antiproliferative activity against human HeLa cells incubated for 2 days by MTT assay; format: functional, cell-based; conditions: 48 h; in short: as §1
HMEC-1 [11] = assay: Antiangiogenic activity against HMEC1 cells assessed as inhibition of tube formation incubated for 20 hrs by matrigel based tube formation assay; format: functional, Homo sapiens
In short: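 HMEC-1 cells in EGM-2MV medium seeded at 2 x 10⁴ cells/well on Matrigel (10 mg/mL, gelled 30 min at 37°C) and attached for 30 min. Compounds were added at different concentrations and tube formation was assessed after 20 h at 37°C. The minimum concentration at which inhibition began was reported. Data representative of three experiments.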

HT-29 [12] = assay: Antiproliferative activity against human HT-29 cells incubated for 2 days by MTT assay; format: functional, cell-based; conditions: HT-29, 48 h; in short: as §1
A549 [13] = assay: Effect on VEGFR2 in human A549 cells assessed as membrane VEGFR2 level at 10 uM incubated for 24 hrs by flow cytometric analysis relative to control; format: functional
In short: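 A549 cells incubated 24 h with compound at 10 µM. Membrane VEGFR-2 (fixed cells) and total VEGFR-2 (permeabilized or lysate) stained with Alexa Fluor 647 anti-CD309 and quantified by flow cytometry relative to DMSO control; mean ± SD of three experiments.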

[14] = molecular target: Programmed cell death 1 ligand 1 (Homo sapiens) (UniProt Q9NZQ7); assay: Binding affinity to PDL1 (unknown origin) assessed as change in melting temperature at 100 uM by fluorescence based real time RT-PCR analysis
Chain of Programmed cell death 1 ligand 1 (Homo sapiens) (Q9NZQ7 whole entry): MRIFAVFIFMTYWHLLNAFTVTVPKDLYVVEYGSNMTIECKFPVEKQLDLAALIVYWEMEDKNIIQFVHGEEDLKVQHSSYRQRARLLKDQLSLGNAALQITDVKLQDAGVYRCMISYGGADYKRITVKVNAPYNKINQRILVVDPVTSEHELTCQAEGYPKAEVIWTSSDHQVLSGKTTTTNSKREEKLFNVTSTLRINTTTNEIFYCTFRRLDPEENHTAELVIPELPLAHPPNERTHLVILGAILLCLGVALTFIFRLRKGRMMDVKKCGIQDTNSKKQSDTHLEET

A549 [15] = assay: Effect on VEGFR2 in human A549 cells assessed as reduction in membrane VEGFR2 level incubated for 24 hrs by confocal laser scanning microscopic method; format: functional, cell-based
In short: (§4)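 A549 cells on cover glass treated 24 h with compound at 10 µM, then permeabilized (PEM-Triton X-100 0.5%) and fixed (3.7% formaldehyde). Direct staining 2 h at 37°C in darkness with Alexa Fluor 647 anti-VEGFR-2. Confocal imaging with a 63x oil objective, excitation 650 nm, emission 665 nm.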

A549 [16] = assay: Antiproliferative activity against human A549 cells at 200 uM incubated for 24 hrs in presence of Jurkat T cells by trypan blue staining based Neubauer chamber method relative to control; format: functional
In short: (§5)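 Co-culture of 5 × 10⁴ tumor cells/well with 2 × 10⁵ PD-1-expressing Jurkat T cells in 1.5 mL, treated 24 h with compound at 200 µM. Supernatant discarded; tumor cells trypsinized, stained with trypan blue and living cells counted in a Neubauer chamber. Proliferation inhibition (%) attributable to Jurkat presence reported; representative of three experiments.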

HMEC-1 [17] = assay: Ratio of MAC for sorafenib to MAC of test compound for antiangiogenic activity against HMEC1 cells; format: functional, Homo sapiens
[18] = molecular target: Vascular endothelial growth factor receptor 2 (Homo sapiens) (UniProt P35968); assay: Inhibition of VEGFR2 in HMEC1 cells assessed as phosphorylated VEGFR2 level at 10 uM incubated for 24 hrs by sandwich ELISA; format: cell-based
Chain of Vascular endothelial growth factor receptor 2 (Homo sapiens) (P35968 whole entry): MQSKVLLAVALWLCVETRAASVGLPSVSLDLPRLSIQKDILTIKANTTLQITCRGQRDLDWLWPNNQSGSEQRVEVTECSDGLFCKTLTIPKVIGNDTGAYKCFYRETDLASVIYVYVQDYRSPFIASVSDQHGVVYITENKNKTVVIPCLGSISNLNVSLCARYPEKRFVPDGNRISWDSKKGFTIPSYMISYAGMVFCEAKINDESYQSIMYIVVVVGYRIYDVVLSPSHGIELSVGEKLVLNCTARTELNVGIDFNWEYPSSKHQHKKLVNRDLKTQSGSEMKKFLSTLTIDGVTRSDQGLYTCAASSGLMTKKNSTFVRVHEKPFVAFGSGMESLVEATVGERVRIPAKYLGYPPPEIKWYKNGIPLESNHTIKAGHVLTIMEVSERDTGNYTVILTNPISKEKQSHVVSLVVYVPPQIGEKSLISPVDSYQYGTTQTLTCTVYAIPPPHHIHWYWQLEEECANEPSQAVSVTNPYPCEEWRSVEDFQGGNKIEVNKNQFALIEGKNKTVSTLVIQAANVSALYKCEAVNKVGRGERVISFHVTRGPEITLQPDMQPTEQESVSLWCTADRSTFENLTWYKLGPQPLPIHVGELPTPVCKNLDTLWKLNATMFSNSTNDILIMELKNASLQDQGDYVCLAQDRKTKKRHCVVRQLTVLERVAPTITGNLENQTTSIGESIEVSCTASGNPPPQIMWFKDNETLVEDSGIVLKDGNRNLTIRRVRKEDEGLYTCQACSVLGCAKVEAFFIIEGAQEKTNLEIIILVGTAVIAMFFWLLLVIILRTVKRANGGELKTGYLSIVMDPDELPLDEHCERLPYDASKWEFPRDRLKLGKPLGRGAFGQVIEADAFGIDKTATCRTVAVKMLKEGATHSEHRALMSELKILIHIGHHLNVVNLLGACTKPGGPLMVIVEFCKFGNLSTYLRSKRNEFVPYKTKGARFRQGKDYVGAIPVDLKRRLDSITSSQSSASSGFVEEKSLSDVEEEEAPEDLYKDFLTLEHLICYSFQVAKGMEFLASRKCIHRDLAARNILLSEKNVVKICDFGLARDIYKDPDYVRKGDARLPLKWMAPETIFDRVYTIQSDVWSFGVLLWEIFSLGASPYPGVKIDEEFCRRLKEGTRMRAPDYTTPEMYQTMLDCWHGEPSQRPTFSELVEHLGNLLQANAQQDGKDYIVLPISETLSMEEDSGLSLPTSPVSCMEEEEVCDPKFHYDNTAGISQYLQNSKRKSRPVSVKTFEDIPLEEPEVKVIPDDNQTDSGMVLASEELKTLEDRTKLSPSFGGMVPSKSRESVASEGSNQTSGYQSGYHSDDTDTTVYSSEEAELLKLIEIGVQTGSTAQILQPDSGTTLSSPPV
In short: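 HMEC-1 cells (5 × 10⁵/well) grown to 80% confluence, starved 24 h in 0.1% FBS medium, then treated 24 h with compound. Stimulated with VEGF-165 100 ng/ml for 30 min at 37°C. Lysates Bradford-normalized; phospho-VEGFR-2 (Tyr1175) measured by sandwich ELISA, % of DMSO control.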

A549 [19] = assay: Immunomodulatory activity in human A549 cells assessed as reduction in PD-L1 expression level at 100 uM incubated for 24 hrs by ELISA relative to control; format: functional; design: scale not given: the % may be the effect or the level left
In short: (§6)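 A549 cells (3·10⁵/well) treated 24 h with compound; final concentration 100 µM for some compounds and 15 µM for others per table footnote. Lysates protein-normalized by Bradford, and PD-L1 and c-Myc quantified by commercial ELISA kits as % of DMSO-treated cells. Mean ± SD of three experiments.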

A549 [20] = assay: Immunomodulatory activity in human A549 cells assessed as reduction in c-Myc expression level at 100 uM incubated for 24 hrs by ELISA relative to control; format: functional; design: scale not given: the % may be the effect or the level left; in short: as §6
[21] = molecular target: Vascular endothelial growth factor receptor 2 (Homo sapiens) (UniProt P35968); assay: Inhibition of VEGFR2 in HMEC1 cells assessed as phosphorylated Erk1/2 level at 10 uM incubated for 24 hrs by Western blot analysis relative to control; format: cell-based
In short: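 HMEC-1 lysates from the phospho-VEGFR-2 experiment (24 h compound, serum starvation, 30 min VEGF-165 stimulation) used at 100 µg protein for SDS gel electrophoresis and PVDF transfer. Blocked in 5% milk/TBST, then probed overnight at 4 °C with anti-phospho-ERK1/2 (T202/[…]) and an HRP secondary. Chemiluminescent detection; β-actin as internal control; quantified versus DMSO control.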

[22] = molecular target: Vascular endothelial growth factor receptor 2 (Homo sapiens) (UniProt P35968)
A549 [23] = assay: Immunomodulatory activity in human A549 cells assessed as inhibition of PD-L1 level at 100 uM incubated for 24 hrs by confocal laser scanning microscopic method; format: functional, cell-based
In short: (§7)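 A549 cells on cover glass treated 24 h at 100 µM, permeabilized with PEM-Triton X-100 0.5% and fixed in 3.7% formaldehyde. Direct immunostaining 2 h at 37°C in darkness with anti-PD-L1-AlexaFluor647 (excitation 650, emission 665 nm) and anti-c-Myc-FITC (excitation 488, emission 496–535 nm). Confocal microscopy, 63x oil objective.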

A549 [24] = assay: Immunomodulatory activity in human A549 cells assessed as inhibition of c-Myc level at 100 uM incubated for 24 hrs by confocal laser scanning microscopic method; format: functional, cell-based; in short: as §7
HT-29 [25] = assay: Antiproliferative activity against human HT-29 cells at 200 uM incubated for 24 hrs in presence of Jurkat T cells by trypan blue staining based Neubauer chamber method relative to control; format: functional; in short: as §5
HMEC-1 [26] = assay: Antiangiogenic activity against HMEC1 cells assessed as inhibition of neovascularization at 0.01 to 1 uM incubated for 20 hrs; format: functional, cell-based; conditions: Homo sapiens
In short: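 HMEC-1 cells seeded on Matrigel-coated wells (10 mg/mL Matrigel, gelled 30 min at 37°C) at 2 x 10⁴ cells/well in EGM-2MV medium and allowed to attach 30 min. Compound was then added at 1, 0.1 and 0.01 µM, and tube destruction was assessed after 20 h at 37°C by imaging.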

A549 [27] = assay: Effect on VEGFR2 in human A549 cells assessed as inhibition of VEGFR2 protein internalization to nucleus incubated for 24 hrs by confocal laser scanning microscopic method; format: functional, cell-based; in short: as §4

Structure (SMILES)	IC50 (MCF7)	IC50 (HMEC-1 [1])	Activity (A549 [3])	Activity (HMEC-1 [4])	Activity (HMEC-1 [5])	Activity (A549 [7])	IC50 (A549 [8])	IC50 (HEK293)	IC50 (HeLa)	MAC (HMEC-1 [11])	IC50 (HT-29 [12])	Activity (A549 [13])	ΔTm [14]	Activity (A549 [15])	Activity (A549 [16])	Ratio (HMEC-1 [17])	Activity [18]	Activity (A549 [19])	Activity (A549 [20])	Activity [21]	also measured
CNC(=O)c1cc(Oc2ccc(NC(=O)Nc3ccc(Cl)c(C(F)(F)F)c3)cc2)ccn1 [SORAFENIB]	14 µM	34 µM	85%	64%	46%	48%	27 µM	5 µM	6.1 µM	10 µM	17 µM	92%	–	–	–	–	–	–	–	–	Activity (HMEC-1 [2]): 46%; Activity (A549 [6]): 85%; Activity (HMEC-1 [9]): 64%; Activity (A549 [10]): 92%
COc1ccc(/C=C/c2cccc(NC(=O)Nc3cccc(Cl)c3)c2)cc1	4.3 µM	2 µM	32%	106%	55%	75%	7.7 µM	2.4 µM	11.3 µM	0.1 µM	3.5 µM	52%	3.91 °C	Active	76%	100	inactive	49%	65%	inactive	ΔTm [22]: 8.35 °C
Cc1c(COc2ccc(CN3CCCCC3C(=O)O)cc2Br)cccc1-c1ccccc1 (centres undefined)	20 µM	–	–	–	–	–	6 µM	60 µM	> 100 µM	–	19 µM	–	3.68 °C	–	55%	–	–	68%	60%	–	Activity (A549 [23]): Active; Activity (A549 [24]): Active; Activity (HT-29 [25]): 53%
COc1ccc(/C=C/c2cccc(NC(=O)Nc3ccc(Cl)cc3)c2)cc1	0.4 µM	1.8 µM	10%	109%	56%	48%	1.5 µM	1 µM	0.7 µM	0.1 µM	0.52 µM	56%	1.18 °C	Active	86%	100	inactive	25%	37%	inactive	Activity (HMEC-1 [26]): Active; Activity (A549 [23]): Active; Activity (A549 [27]): Active; Activity (A549 [24]): Active; ΔTm [22]: 6.25 °C
